Measurements from ChEMBL document CHEMBL2311377, “Trisubstituted thiophene analogues of 1-thiazolyl-2-pyrazoline, super oxidase inhibitors and free radical scavengers” (Bioorg Med Chem, 2013).

How the values were obtained:
[1] = tested on: Radical scavenging activity; test: Antioxidant activity assessed as inhibition DPPH radical production after 15 mins by spectrophotometric analysis; assay type: functional
Outline: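 Compounds at 1–50 in methanol were mixed with an equal volume of methanolic DPPH. Absorbance was compared with a control of DPPH plus methanol without compound, and results are given as percent radical scavenging.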

[2] = biological target: T1, Xanthine dehydrogenase/oxidase (Rattus norvegicus, UniProt P22985); test: Inhibition of Wistar albino rat xanthine oxidase isolated from liver using xanthine as substrate incubated for 15 mins prior to substrate addition by spectrophotometric analysis
T1 sequence (P22985 whole entry, the tested form may be a part): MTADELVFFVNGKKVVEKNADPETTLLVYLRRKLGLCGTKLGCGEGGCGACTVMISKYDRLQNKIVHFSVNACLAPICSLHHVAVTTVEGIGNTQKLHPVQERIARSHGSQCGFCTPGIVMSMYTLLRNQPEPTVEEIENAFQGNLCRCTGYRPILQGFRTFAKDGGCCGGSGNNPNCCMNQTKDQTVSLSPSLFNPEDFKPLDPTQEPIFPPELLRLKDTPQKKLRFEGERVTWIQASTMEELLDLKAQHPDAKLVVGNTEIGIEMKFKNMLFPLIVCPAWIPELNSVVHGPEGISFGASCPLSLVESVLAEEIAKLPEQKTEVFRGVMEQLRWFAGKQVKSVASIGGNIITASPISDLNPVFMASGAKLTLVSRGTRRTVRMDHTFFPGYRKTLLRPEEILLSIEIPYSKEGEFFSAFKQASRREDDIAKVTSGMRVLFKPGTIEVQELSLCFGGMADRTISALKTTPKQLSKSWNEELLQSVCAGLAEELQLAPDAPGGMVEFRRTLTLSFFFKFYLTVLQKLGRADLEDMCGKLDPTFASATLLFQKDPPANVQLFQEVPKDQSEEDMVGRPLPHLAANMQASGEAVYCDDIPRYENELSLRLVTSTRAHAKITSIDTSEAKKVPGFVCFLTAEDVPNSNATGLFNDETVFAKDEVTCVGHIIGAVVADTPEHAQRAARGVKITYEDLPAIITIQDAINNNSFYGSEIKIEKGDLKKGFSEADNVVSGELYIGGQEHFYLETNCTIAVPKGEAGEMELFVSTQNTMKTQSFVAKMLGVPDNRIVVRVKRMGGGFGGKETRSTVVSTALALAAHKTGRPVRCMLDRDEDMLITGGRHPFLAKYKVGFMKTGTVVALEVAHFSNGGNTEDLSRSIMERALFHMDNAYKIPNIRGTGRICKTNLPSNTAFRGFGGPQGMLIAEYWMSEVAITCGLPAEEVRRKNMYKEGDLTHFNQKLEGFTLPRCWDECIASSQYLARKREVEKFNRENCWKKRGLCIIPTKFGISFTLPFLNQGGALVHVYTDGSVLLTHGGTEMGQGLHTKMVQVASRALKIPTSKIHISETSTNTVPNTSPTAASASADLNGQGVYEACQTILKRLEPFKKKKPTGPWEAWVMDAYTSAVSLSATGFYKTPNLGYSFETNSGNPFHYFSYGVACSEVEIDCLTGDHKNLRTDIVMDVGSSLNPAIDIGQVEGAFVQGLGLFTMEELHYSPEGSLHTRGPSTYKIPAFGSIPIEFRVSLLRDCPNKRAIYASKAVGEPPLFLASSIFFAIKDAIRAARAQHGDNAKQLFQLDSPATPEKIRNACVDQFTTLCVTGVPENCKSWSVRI
Outline: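 Xanthine oxidase was prepared from perfused Wistar albino rat liver. The liver was homogenized in ice-cold 0.05 M phosphate (pH 7.8) with 0.1 mM EDTA and spun at 10,000g. The supernatant was precipitated with 60% ammonium sulfate, dialyzed against phosphate pH 6.8, and protein measured by Lowry. Enzyme was preincubated with compound in DMSO in phosphate pH 7.4 at room temperature for 15 min. Uric acid was read at 295 nm; inhibition was relative to DMSO-only control, and IC50 came from linear regression.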

[3] = biological target: T1, Xanthine dehydrogenase/oxidase; test: Competitive inhibition of Wistar albino rat xanthine oxidase isolated from liver using xanthine as substrate by Lineweaver-Burk plot analysis
Outline: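 Inhibition type was assessed with the rat liver XO preparation by varying xanthine substrate across 1–5 and analysing by Lineweaver–Burk plot.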

| SMILES | IC50 [1] | IC50 [2] | inhibition (INH) [3] |
| --- | --- | --- | --- |
| NS(=O)(=O)c1sc(Cl)cc1C1=NN(c2nc(-c3ccc(Cl)cc3)cs2)C(c2ccc(Cl)cc2)C1 (configuration not stated) | 43 µM | 34.2 µM | – |
| O=C1O[C@H]([C@@H](O)CO)C(O)=C1O [ASCORBIC ACID] | 11.5 µM | – | – |
| Fc1ccc(C2CC(c3cc(Cl)sc3SCc3ccccc3)=NN2c2nc(-c3ccc(Cl)cc3)cs2)cc1 (configuration not stated) | > 50 µM | > 50 µM | – |
| CN(C)c1ccc(C2CC(c3cc(Cl)sc3S(N)(=O)=O)=NN2c2nc(-c3ccc(Cl)cc3)cs2)cc1 (configuration not stated) | 19.3 µM | 8.3 µM | – |
| Fc1ccc(C2CC(c3cc(Cl)sc3Cl)=NN2c2nc(-c3ccc(Cl)cc3)cs2)cc1 (configuration not stated) | > 50 µM | > 50 µM | – |
| CCCCc1nc(Cl)c(C2CC(c3cc(Cl)sc3Cl)=NN2c2nc(-c3ccc(Cl)cc3)cs2)[nH]1 (configuration not stated) | 31.5 µM | 26 µM | – |
| Clc1ccc(-c2csc(N3N=C(c4cc(Cl)sc4Cl)CC3c3ccc(Cl)cc3)n2)cc1 (configuration not stated) | 44.8 µM | 36 µM | – |
| Clc1ccc(-c2csc(N3N=C(c4cc(Cl)sc4SCc4ccccc4)CC3c3ccc(Cl)cc3)n2)cc1 (configuration not stated) | 41.5 µM | 32 µM | – |
| Oc1ncnc2[nH]ncc12 [ALLOPURINOL] | – | 6 µM | – |
| NS(=O)(=O)c1sc(Cl)cc1C1=NN(c2nc(-c3ccc(Cl)cc3)cs2)C(c2ccc(F)cc2)C1 (configuration not stated) | > 50 µM | > 50 µM | – |
| CN(C)c1ccc(C2CC(c3cc(Cl)sc3SCc3ccccc3)=NN2c2nc(-c3ccc(Cl)cc3)cs2)cc1 (configuration not stated) | 15.6 µM | 6.2 µM | Active |
| CCCCc1nc(Cl)c(C2CC(c3cc(Cl)sc3SCc3ccccc3)=NN2c2nc(-c3ccc(Cl)cc3)cs2)[nH]1 (configuration not stated) | 21.8 µM | 20 µM | – |
| CCCCc1nc(Cl)c(C2CC(c3cc(Cl)sc3S(N)(=O)=O)=NN2c2nc(-c3ccc(Cl)cc3)cs2)[nH]1 (configuration not stated) | 29.3 µM | 23.9 µM | – |
| CN(C)c1ccc(C2CC(c3cc(Cl)sc3Cl)=NN2c2nc(-c3ccc(Cl)cc3)cs2)cc1 (configuration not stated) | 21.1 µM | 9.4 µM | – |
